NALP3 yeast inh: inhibitors of NALP3 inflammasome in yeast; hit rate 0.39% among 330,000; Yeast reconstituted NLRP3/ASC/caspase-1, beta-gal luminescence, 24 h; AID 2825; inhibition, % at 10 µM;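 active = inhibition of 50% or more; inactive = inhibition below 50%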;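 also: plate controls were induced DMSO wells for no effect and uninduced yeast grown without galactose for full effect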
NALP1 yeast inh: NALP1 inhibition; S. cerevisiae NALP1/ASC/caspase-1 growth, X-gal OD620, 72 h; inhibition, % at 10 µM; hit rate 0.61% among 280,000; AID 2071; in the data active = inhibition mostly above about 24%, no sharp cut-off; inactive = mostly below about 32%
IMP-1 inhibitor: blocks Pseudomonas aeruginosa IMP-1 metallo-beta-lactamase. purified IMP-1, nitrocefin hydrolysis, epi-absorbance fluorescence. inhibition, % at 5.6 µM. hit rate 0.45% among 290,000. AID 1556;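 active = inhibition above the mean plus 3 SD of all compounds in the same screening run, cut at about 4.5% in these data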;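 also: 0% = IMP-1 with DMSO and 100% = DMSO wells lacking enzyme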
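Test system: recombinant IMP-1 enzyme, purified / Medium: HEPES buffer pH 7.1 with ZnSO4 and Brij 35 / Doses: single dose, 5.6 µM / Times: 25 °C, 15 min preincubation, 25 min reaction / Detection: Epi-absorbance via hydrolysed-nitrocefin quenching of white-plate fluorescence, 480/530 nm, EDTA stop / Evaluation: percent inhibition from optical density relative to buffer-blank wells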
VIM-2 inh: inhibitors of Pseudomonas aeruginosa VIM-2 metallo-beta-lactamase | hit rate 0.89% among 290,000 | purified VIM-2, nitrocefin hydrolysis, epi-absorbance fluorescence | inhibition, % at 5.6 µM;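 active = inhibition above the mean of all tested compounds plus 3 SD, cutoff set per screening run, cut at about 7.5% in these data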;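 also: red hydrolysis product quenches plate fluorescence so inhibitors raise well fluorescence; 0% = enzyme with DMSO and 100% = DMSO without enzyme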
PolyA inh: yeast polyadenylation inhibition. S. cerevisiae SKY197-pL101 polyadenylation reporter, beta-gal luminescence; efflux-impaired pdr1/pdr3 knockout yeast; score 100 = 6 SD above DMSO. activity score, % at 12 µM. hit rate 0.02% among 300,000. AID 1875;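 active = lowest replicate activity score at least 50, where 100 means six control SD above control mean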;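 also: yeast exposed to compound for 9 h at 30 °C; higher score means more reporter readthrough which indicates perturbed polyadenylation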
SUMO Mot1 rescue: blocks SUMOylation pathway, rescuing yeast Mot1-301 growth; S. cerevisiae Mot1-301 growth rescue, ATP luminescence, 38.5C; percent above DMSO median, 100 means doubled; growth rescue, % at 18.8 µM; hit rate 1% among 320,000; AID 2716;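 active = every valid replicate shows activation above 250% relative to neutral control wells; inactive = the rest, any valid replicate at or below 250%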;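 also: OY570 slx delta 5 strain wells were the positive control but not used for scaling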
Numbers without * were called inactive; . = no result shown; ! = not confirmed by another sample. Compounds with a hit are over-represented: about 2.9% of the library has one in this group of screens.

SMILES | NALP3 yeast inh | NALP1 yeast inh | IMP-1 inhibitor | VIM-2 inh | PolyA inh | SUMO Mot1 rescue
O=c1[nH]c(=S)n(Cc2ccc(F)cc2)c(O)c1/C=N/N1CCCCCC1 | 8.1 | 46.1* | -0.9 | -2.4 | 5.7 | -21.1
c1cncc(CNC2CCCC2)c1 | 14.1 | 29.8* | -2.1 | -3.3 | 4.1 | -11.8
O=c1[nH]c(=O)n(CCC2=CCCCC2)c(O)c1/C=N/Nc1ccccc1 | 26.8 | 10.6 | -0.7 | 1.3 | -25.1 | 291.4*
CCOC(=O)C1(CCOc2ccccc2)CCN(Cc2ccc(C)s2)CC1 | 31.3 | 22.0 | -2.7 | 0.7 | -10.6 | 23.0
CCN1C(=O)NC(=O)/C(=C\c2cn(CC(=O)N3CCCC3)c3ccccc23)C1=O | -7.7 | 17.0 | 0.9 | 3.1 | 17.2 | -6.1
Cc1ccc2c(c1)C1C[N+](C)(CC(=O)c3ccc(Cl)cc3Cl)CCC1N2C(=O)c1ccc(F)cc1 (stereo not drawn) | 17.4 | . | . | . | . | -13.6
Cc1cccc(N=Cc2c(O)n(-c3ccccc3C)c(=O)[nH]c2=O)c1 | 24.1 | -10.5 | -2.6 | -0.6 | 4.6 | 280.5*
COc1ccc(CC2(CCc3ccncc3)C(=O)NC(=O)NC2=O)c(OC)c1 | 12.5 | 20.8 | -1.4 | -2.9 | 13.9 | 281.4*
CCc1nc2ccccc2c(=O)n1-c1ccccc1OC | 14.5 | 12.2 | -0.2 | 1.9 | -9.3 | -9.8
COc1cc(CC2(CCc3ccncc3)C(=O)NC(=O)NC2=O)cc(OC)c1OC | -4.6 | -2.8 | -3.1 | -1.1 | 8.5 | 6.0
Cc1ccccc1N1CCN(Cc2ccc3c(c2)OCO3)CC1 | 5.0 | 11.8 | -1.8 | -1.4 | 8.7 | 82.3
CCN1C(=O)C(=Cc2cc(C)n(C3CC3)c2C)C(=O)N(CC)C1=S | 11.9 | 21.0 | 11.6* | 0.1 | 7.8 | -29.8
O=c1[nH]c(=O)n(CCC2=CCCCC2)c(O)c1/C=N/Nc1cccc2ccccc12 | -10.6 | . | -1.1 | -1.3 | 2.9 | 9.0
O=[N+]([O-])c1ccc(N2CCNCC2)cc1NC1CC1 | 24.3 | 11.5 | -0.4 | 0.6 | -14.8 | 1.3
CN1C2CCC1/C(=C/c1ccccn1)C(=O)/C2=C\c1ccccn1 | . | 100.7* | -0.5 | -3.8 | . | -49.7
CN1CCc2cc(O)cc3c2[C@H]1Cc1ccc(O)c(O)c1-3 | 22.0 | . | . | . | 7.5 | 12.6
OCCCCO | 9.8 | . | . | . | . | 9.1
COC(=O)C1=C(c2ccc(-c3ccccc3)c(F)c2)C[C@@H]2CC[C@H]1N2C(=O)NCc1cc(C)oc1C(F)(F)F | 15.4 | . | . | . | . | -10.7
Cn1c(O)c(/C=C/C=Nc2ccccc2)c(=O)n(C)c1=S | 8.4 | 19.5 | 6.1* | 4.7 | -13.9 | -1.3
O=C1NC(=S)NC(=O)C1=Cc1ccc(Br)s1 | 16.6 | 2.3 | 7.1* | 2.8 | 1.3 | -28.4
COC(=O)C1=C(c2ccccc2OCc2ccccc2)C[C@@H]2CC[C@H]1N2C(=O)NCCc1ccc(F)cc1 | 17.4 | . | . | . | . | 33.2
O=c1[nH]c(=S)n(Cc2ccc(F)cc2)c(O)c1C=NCc1ccc2c(c1)OCO2 | 16.9 | . | -1.9 | -0.5 | 0.4 | 2.8
CN1C(=O)CN=C(c2ccc(Cl)cc2)c2cc(Cl)ccc21 | -6.5 | 32.7 | -0.1 | -0.4 | -5.2 | 2.1
Fc1ccc(C(OCCN2CCCC2)c2ccc(F)cc2)cc1 | 11.7 | 20.8 | -3.6 | -3.7 | -5.1 | -8.4
COc1ccc(CC(C)Nc2cccc(F)c2)cc1 (stereo not drawn) | 20.3 | . | -0.3 | -0.5 | -19.1 | -9.3
SMILES | NALP3 yeast inh | NALP1 yeast inh | IMP-1 inhibitor | VIM-2 inh | PolyA inh | SUMO Mot1 rescue
CC(=NCc1ccco1)c1c(O)n(C)c(=O)n(C)c1=O | 9.1 | 41.8* | -1.7 | -1.9 | 7.2 | -0.5
CCC(C)n1c(O)c(C=NCCc2ccccc2)c(=O)[nH]c1=S (stereo not drawn) | 2.9 | -6.4 | -4.0 | -3.8 | 11.2 | 1.9
COc1cc2c(cc1OC)-c1c(OC)c(OC)c(OC)c3ccnc(c13)C2=O | 43.3 | 18.0 | -4.2 | 9.4* | 13.8 | 11.3
CC(c1ccccc1)[n+]1ccccc1 (stereo not drawn) | 3.7 | . | . | . | 13.1 | 16.0
CC(C)(O)[C@H]1O[C@H]2CC[C@@]3(C)[C@@](O)(CC[C@H]4Cc5c([nH]c6ccccc56)[C@@]43C)C2=CC1=O | 9.7 | -5.9 | 2.7 | 0.2 | -13.1 | 7.1
Cn1c(O)c(/C=N/N2CCOCC2)c(=O)n(-c2ccccc2)c1=S | 8.0 | 36.9* | -0.6 | -1.2 | 14.1 | 2.0
CCCCNS(=O)(=O)c1ccc(OCC(=O)N2CCN(Cc3ccc4c(c3)OCO4)CC2)cc1 | 16.2 | -3.8 | -3.2 | -2.5 | 3.9 | -5.6
CCN(CC)P(=O)(NC(=O)C(Cl)(Cl)Cl)N(CC)CC.[Cl-].[Cl-].[Cl-].[Nd+3] | 4.7 | -4.6 | 22.2* | -1.3 | 8.9 | .
CCN(CC)C(=O)COc1cc(C)cc2oc(=O)c3c(c12)CCCC3 | 24.6 | -2.4 | -2.9 | 1.6 | 33.0 | 147.2
CN1C(=O)CN=C(c2ccccc2Cl)c2cc(Br)ccc21 | 20.5 | 10.2 | 11.0* | -1.7 | 7.3 | 17.8
Cc1cc2c(C(C)C)c(O)c(O)c(C=O)c2c(O)c1-c1c(C)cc2c(C(C)C)c(O)c(O)c(C=O)c2c1O | . | -1.7 | 13.9*! | 10.4* | . | .
CCOC(=O)C1=C(N)OC2=C(C(=O)CCC2)[C@]12C(=O)N(CC(N)=O)c1ccccc12 | -10.0 | 36.0* | -1.6 | -2.6 | 6.5 | -4.6
CCC(C)n1c(O)c(/C=N/Nc2ccccc2)c(=O)[nH]c1=S (stereo not drawn) | 2.3 | 7.5 | -4.1 | -3.6 | -10.1 | 354.7*
CCc1ccccc1NC(=O)CN1CCN(C(=O)COc2ccccc2C#N)CC1 | 19.0 | . | . | . | . | 7.4
CC(C)C(=O)Nc1ccc(N2CCN(C)CC2)c(F)c1 | 0.2 | 22.0 | -2.9 | -3.6 | 6.2 | 423.1*
O=c1[nH]c(=S)n(C2CC2)c(O)c1/C=N/Nc1ccccc1 | 20.5 | 28.5 | -3.3 | -2.5 | -16.7 | 282.1*
CCCCN(Cc1ccccc1)C1CCN(CCc2ccccc2)CC1 | 31.2 | 48.5* | -1.7 | -4.0 | -5.7 | 20.7
O=C(C1CC(c2ccccc2O)=NO1)N1CCC2(CC1)OCCO2 (stereo not drawn) | -7.9 | -3.6 | -3.2 | -3.1 | -2.3 | 7.7
c1cncc(CNC2=NCCCCC2)c1 | 16.9 | . | -3.9 | -1.4 | 6.4 | 2.1
CCN1C(=O)NC(=O)/C(=C\c2cn(CC(=O)N3CCCCC3)c3ccccc23)C1=O | 6.3 | 3.4 | -1.9 | 10.6* | 6.6 | 0.3
CCC/C=N/O | 0.5 | . | . | . | . | -16.3
